# Screens: PubChem BioAssay, Broad Institute
# Casp6 inh – caspase-6 (human) enzyme inhibition; P55212; purified caspase-6, Z-VEID-R110 cleavage fluorescence; AID 686996; hit rate 0.53% among 350,000; inhibition, % at 12.5 µM;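 active = mean inhibition across replicates at least about 35%, with every replicate also reaching that limit, limit read from the data; inconclusive = only one of the two criteria met; inactive = neither criterion met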
# Target sequence (P55212 24-179 limits assumed): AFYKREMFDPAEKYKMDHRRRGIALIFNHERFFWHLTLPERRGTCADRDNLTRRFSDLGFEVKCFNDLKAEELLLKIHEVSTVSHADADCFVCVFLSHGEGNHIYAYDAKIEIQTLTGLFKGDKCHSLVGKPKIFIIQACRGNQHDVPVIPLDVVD
# Target sequence (P55212 194-293 limits assumed): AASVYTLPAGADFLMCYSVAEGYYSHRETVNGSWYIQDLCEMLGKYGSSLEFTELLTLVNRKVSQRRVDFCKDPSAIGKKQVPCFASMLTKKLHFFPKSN
# Xi reactivation – reactivates the inactive X chromosome in mouse fibroblasts | hit rate 0.055% among 360,000 | AID 743238 | activation, % at 7.58 µM | XiGFP mouse fibroblasts, % GFP-positive cells imaging, 3 d; cells co-treated with 5-aza-dC sensitizer; scaled so ellipticine positive control = 100%;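 active = mean normalized replicate activation at least 10% and every replicate at or above 10%; inconclusive = only one of the two criteria met; inactive = mean below 10% and not all replicates reach 10%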
#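 Material: XiGFP fibroblasts, SV40-immortalized; Buffer or medium: DMEM containing 5-aza-dC; Compound dosing: single point; Times: 3 days compound exposure.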
# FN deposition inh – fibronectin deposition inhibition | AH1F fibroblasts, Alexa488-fibronectin deposition fluorescence, overnight | inhibition, % at 12.6 µM | hit rate 0.086% among 350,000;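 active = mean inhibition across replicates of 30% or more, regardless of how many single replicates reach that level; inconclusive = mean under 30% yet at least half of replicates reach 30%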
#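 Material: AH1F fibroblasts assembling fluorescent fibronectin matrix; amount: 10000 AH1F cells/well; medium: DMEM, 2% serum; reagent: Alexa488-fibronectin, 24 nM final in well; dosing: single compound dose, delivered by pin transfer; incubation: 1 h adhesion, overnight exposure; detection: fluorescence after three HBSS washes, excitation 485 nm, emission 525 nm; measure: fibronectin deposition inhibition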
# CaV13 ICDI inh – Disruptors of the CACNA1D IQ motif to Ca2+-dependent inactivation inhibitor domain association, primary screening, Förster resonance energy transfer in intact living …; AID 743397; hit rate 0.098% among 340,000; HEK cells, CFP/YFP FRET ICDI-IQ, plate reader, 10 min; percent FRET-ratio fall versus neutral wells; inhibition, % at 12.3 µM;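 active = mean replicate inhibition of at least 30% and at least 1% of replicates passing that level; inconclusive = only one of the two criteria is met; inactive = neither criterion is met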
# DENV2 CPE – inhibitors of DENV2 cytopathic effect; hit rate 1.7% among 350,000; DENV2-infected cells, cytopathic effect rescue, plate reader; CPE inhibition, % at 9.99 µM; in the data active = CPE inhibition above about 20%, passing the limit was not always enough; inconclusive = no clear call, values can overlap the other calls; tested in BHK-21 cells
# Hits are given with their value; n = inactive; u = inconclusive; x = no result given. In the library only some 2% were active in any assay of this set; here they are far more common.
SMILES,Casp6 inh,Xi reactivation,FN deposition inh,CaV13 ICDI inh,DENV2 CPE
COC(=O)c1nc(-c2ccc3c(n2)C(=O)C(N)=C(OC)C3=O)c(N)c(-c2ccc(OC)c(OC)c2O)c1C,54.4,n,n,n,n
O=C(Cc1ccccc1)N1CCCCN2[C@H](C1)[C@@H](c1ccc(-c3ccccc3)cc1)[C@@H]2CO,n,n,x,x,n
COC(=O)C1=C(c2c(C)noc2C)C[C@@H]2CC[C@H]1N2C(=O)N1CCC(C)CC1,n,n,n,n,51.2
O=S(=O)(c1cc(Cl)cc(Cl)c1)N1Cc2cc(N3CCOCC3)ccc2-n2nncc2C1,n,n,n,n,108.0
O=S(=O)(c1cc(Cl)cc(Cl)c1)N1Cc2cc(-c3ccccc3)ccc2-n2nncc2C1,n,n,x,n,n
COC(=O)C1=C(c2c(C)noc2C)C[C@@H]2CC[C@H]1N2C(=O)N1CCC(O)CC1,n,n,n,n,n
O=C(Cc1ccccc1)N1CCCCN2[C@H](CO)[C@@H](c3ccc(-c4ccccc4)cc3)[C@@H]2C1,x,n,x,x,n
COC(=O)[C@H]1[C@H](CO)[C@H]2Cn3c(ccc(C4=CCCC4)c3=O)[C@@H]1N2CC1CCCCC1,n,n,x,x,n
Cc1cc(C)n(-c2ccc(NN=C(C#N)C#N)cc2)n1,n,n,n,n,31.2
N#Cc1ccc(CN2Cc3ccccc3-n3nncc3C2)cc1,n,n,n,n,109.1
C=C1C(C)C2C(Cc3ccccc3)NC(=O)C23OC(=O)/C=C/C(O)CCCC(C)C/C=C/C3C1O (stereo not drawn),n,n,41.0,n,n
CN1C(=O)NC(=O)C(N=Nc2ccc(Cl)cc2)C1=O (stereo not drawn),46.5,n,n,n,u
O=C1C(=Cc2ccccc2)N2CCC1CC2,n,n,n,n,29.1
O=C1NC(=S)NC(=O)C1=Cc1cccn1-c1ccc(O)cc1,88.1,n,n,n,n
COc1ccc(SCC2CN(C)CCC2c2ccc(F)cc2)cc1 (stereo not drawn),n,n,n,n,25.0
CC[n+]1c(-c2ccccc2)c2cc(N)ccc2c2ccc(N)cc21,99.0,n,n,n,n
C=C1C(=O)O[C@@H]2C[C@@H](C)[C@@H]3C=CC(=O)[C@@]3(C)[C@@H](O)[C@H]12,n,n,50.0,n,n
